≈ marks a conversion by molar mass, not a printed value. Positions of bridges follow the written chain, without caps; N, C: chain ends. Non-standard residues stand in square brackets, D forms with d. Residues, ends and D or L forms follow the SMILES beside them. *: point of attachment. X1 = CC[C@H](C)CCCCC(=O)*; Dab = NCC[C@H](N)C(=O)O
What was measured:
[1] = test system: Pseudomonas aeruginosa; experiment: Antibacterial activity against Pseudomonas aeruginosa NRZ 03961 assessed as bacterial growth inhibition by broth microdilution assay; type: functional
How it was run: (§1)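 Broth microdilution. Bacteria from glycerol stocks were grown overnight on blood agar at 37 °C, then colonies were suspended in TSB and grown to OD600 0.5. Compounds were dissolved in DMSO at 6.4 mg mL−1 (stock) and serially diluted in CAMHB (Mg2+ 12.5, Ca2+ 20 μg mL−1) in polypropylene plates. Inoculum was 10^6 CFU mL−1 final, incubated at 37 °C. MIC = lowest concentration without visible growth; values consistent across at least triplicate experiments.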

[2] = test system: Acinetobacter baumannii; experiment: Antibacterial activity against Acinetobacter baumannii ATCC 17978 assessed as bacterial growth inhibition by broth microdilution assay; type: functional
How it was run: (§2)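 Broth microdilution MIC. Strains grown overnight on blood agar at 37 °C, colonies suspended in TSB and grown to OD600 0.5. Compounds dissolved in DMSO (6.4 mg mL−1 stock), diluted serially in CAMHB (12.5 μg mL−1 Mg2+, 20 μg mL−1 Ca2+) on polypropylene plates. Final inoculum 10^6 CFU mL−1, 37 °C under gas-permeable membrane. MIC is the lowest concentration with no visible growth, consistent across at least triplicate experiments.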

[3] = Cytotoxicity against human ciPTEC cells assessed as reduction in cell viability at 250 uM incubated for 24 hrs by PrestoBlue reagent based fluorescence assay; type: toxicity
How it was run: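 Differentiated ciPTEC-14.4 (conditionally immortalized) cells were washed with HBSS and then exposed to 250 μM compound in serum-free supplemented DMEM/F-12 for 24 h at 37 °C. After an HBSS wash, cells were incubated with 10% PrestoBlue in HBSS at 37 °C in the dark. Fluorescence was read at ex 530/em 590 nm, background-corrected, and expressed relative to medium-only cells; triplicates.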

[4] = test system: Escherichia coli; experiment: Antibacterial activity against Escherichia coli 1313 assessed as bacterial growth inhibition by broth microdilution assay; type: functional; how it was run: as §1
[5] = test system: Acinetobacter baumannii; experiment: Antibacterial activity against Acinetobacter baumannii 2018-006 assessed as bacterial growth inhibition by broth microdilution assay; type: functional; how it was run: as §2
[6] = test system: Acinetobacter baumannii; experiment: Antibacterial activity against multidrug-resistant Acinetobacter baumannii assessed as bacterial growth inhibition by broth microdilution assay; type: functional; how it was run: as §2
[7] = test system: Escherichia coli; experiment: Antibacterial activity against Escherichia coli ATCC 25922 assessed as bacterial growth inhibition by broth microdilution assay; type: functional; how it was run: as §1
[8] = test system: Klebsiella pneumoniae; experiment: Antibacterial activity against Klebsiella pneumoniae JS-123 assessed as bacterial growth inhibition by broth microdilution assay; type: functional; how it was run: as §1
[9] = test system: Acinetobacter baumannii; experiment: Antibacterial activity against Acinetobacter baumannii ATCC 19606 assessed as bacterial growth inhibition by broth microdilution assay; type: functional; how it was run: as §2
[10] = test system: Pseudomonas aeruginosa; experiment: Antibacterial activity against Pseudomonas aeruginosa NRZ 08418 assessed as bacterial growth inhibition by broth microdilution assay; type: functional; how it was run: as §1
[11] = test system: Klebsiella pneumoniae; experiment: Antibacterial activity against Klebsiella pneumoniae ATCC 13883 assessed as bacterial growth inhibition by broth microdilution assay; type: functional; how it was run: as §1
[12] = test system: Klebsiella pneumoniae; experiment: Antibacterial activity against Klebsiella pneumoniae NCTC 13443 assessed as bacterial growth inhibition by broth microdilution assay; type: functional; how it was run: as §1
[13] = test system: Pseudomonas aeruginosa; experiment: Antibacterial activity against Pseudomonas aeruginosa ATCC 27853 assessed as bacterial growth inhibition by broth microdilution assay; type: functional; how it was run: as §1
[14] = test system: Escherichia coli; experiment: Antibacterial activity against multidrug-resistant Escherichia coli NCTC 13846 assessed as bacterial growth inhibition by broth microdilution assay; type: functional; how it was run: as §2
[15] = test system: Escherichia coli; experiment: Synergistic antibacterial activity against polymyxin-resistant Escherichia coli assessed as fractional inhibitory concentration index incubated for 18 hrs in presence of rifampicin by checkerboard assay; type: functional
How it was run: (§3)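 8 × 8 checkerboard (64 combinations, each in triplicate) against E. coli EQAS mcr-2, grown to OD600 0.5 in TSB after overnight blood agar culture. Antibiotic and synergist serially diluted in CAMHB (12.5 μg mL−1 Mg2+, 20 μg mL−1 Ca2+), inoculum 10^6 CFU mL−1, 37 °C for 18 h. OD600 normalized to growth and no-growth controls. FICi calculated from minimal synergistic concentrations and single-agent MICs; ≤0.5 taken as synergy.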

[16] = Cytotoxicity against human ciPTEC cells assessed as reduction in cell viability incubated for 24 hrs by PrestoBlue reagent based fluorescence assay; type: toxicity; details: read-out: TC50
How it was run: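 ciPTEC-14.4 cells, differentiated, were treated for 24 h at 37 °C with compound at 100, 250, 500 or 1000 μM in serum-free DMEM/F-12 with insulin, transferrin, selenium, hydrocortisone, EGF and triiodothyronine. Viability was measured with 10% PrestoBlue in HBSS (fluorescence ex 530/em 590 nm), corrected for reagent background and normalized to untreated, medium-only control.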

[17] = test system: Escherichia coli; experiment: Synergistic antibacterial activity against polymyxin-resistant Escherichia coli assessed as fractional inhibitory concentration index incubated for 18 hrs in presence of novobiocin by checkerboard assay; type: functional; how it was run: as §3
[18] = test system: Escherichia coli; experiment: Synergistic antibacterial activity against polymyxin-resistant Escherichia coli assessed as fractional inhibitory concentration index incubated for 18 hrs in presence of erythromycin by checkerboard assay; type: functional; how it was run: as §3

Structure (SMILES) | MIC [1] [µg/mL] | MIC [2] [µg/mL] | Activity [3] [%] | MIC [4] [µg/mL] | MIC [5] [µg/mL] | MIC [6] [µg/mL] | MIC [7] [µg/mL] | MIC [8] [µg/mL] | MIC [9] [µg/mL] | MIC [10] [µg/mL] | MIC [11] [µg/mL] | MIC [12] [µg/mL] | MIC [13] [µg/mL] | MIC [14] [µg/mL] | fractional inhibitory concentration index (FICI) [15] | CC50 at 24 h [16] [µM] | fractional inhibitory concentration index (FICI) [17] | fractional inhibitory concentration index (FICI) [18]
CC(C)C[C@@H]1NC(=O)[C@@H](Cc2ccccc2)NC(=O)[C@H](CCN)NC(=O)[C@@H](NC(=O)[C@H](CCN)NC(=O)[C@@H](NC(=O)[C@H](N)CSSCCC2CCCCC2)[C@@H](C)O)CCNC(=O)[C@H]([C@@H](C)O)NC(=O)[C@H](CCN)NC(=O)[C@H](CCN)NC1=O | 4 (≈ 3.31 µM) | 1 (≈ 0.827 µM) | > 50 | 2 (≈ 1.65 µM) | 0.5 (≈ 0.414 µM) | 1 (≈ 0.827 µM) | 1 (≈ 0.827 µM) | 2 (≈ 1.65 µM) | 0.5 (≈ 0.414 µM) | 4 (≈ 3.31 µM) | 1 (≈ 0.827 µM) | 2 (≈ 1.65 µM) | 2 (≈ 1.65 µM) | 8 (≈ 6.62 µM) |  |  |  | 
CC(C)C[C@@H]1NC(=O)[C@@H](Cc2ccccc2)NC(=O)[C@H](CCN)NC(=O)[C@@H](NC(=O)[C@H](CCN)NC(=O)[C@@H](NC(=O)[C@H](N)CSSCc2cccc(Cl)c2)[C@@H](C)O)CCNC(=O)[C@H]([C@@H](C)O)NC(=O)[C@H](CCN)NC(=O)[C@H](CCN)NC1=O | 1 (≈ 0.818 µM) | 1 (≈ 0.818 µM) | > 50 | 0.125 (≈ 0.102 µM) | 2 (≈ 1.64 µM) | 4 (≈ 3.27 µM) | 1 (≈ 0.818 µM) | 0.25 (≈ 0.204 µM) | 1 (≈ 0.818 µM) | 2 (≈ 1.64 µM) | 0.5 (≈ 0.409 µM) | 0.25 (≈ 0.204 µM) | 4 (≈ 3.27 µM) | 4 (≈ 3.27 µM) |  |  |  | 
CC(C)CCSSC[C@@H](N)C(=O)N[C@H](C(=O)N[C@@H](CCN)C(=O)N[C@H]1CCNC(=O)[C@H]([C@@H](C)O)NC(=O)[C@H](CCN)NC(=O)[C@H](CCN)NC(=O)[C@H](CC(C)C)NC(=O)[C@@H](Cc2ccccc2)NC(=O)[C@H](CCN)NC1=O)[C@@H](C)O | 2 (≈ 1.71 µM) | 1 (≈ 0.856 µM) | > 50 | ≤ 0.125 | 0.5 (≈ 0.428 µM) | 1 (≈ 0.856 µM) | 1 (≈ 0.856 µM) | 0.25 (≈ 0.214 µM) | 0.5 (≈ 0.428 µM) | 1 (≈ 0.856 µM) | 0.5 (≈ 0.428 µM) | 0.5 (≈ 0.428 µM) | 1 (≈ 0.856 µM) | 8 (≈ 6.85 µM) |  |  |  | 
CC(C)CCSSC[C@@H](N)C(=O)N[C@H](C(=O)N[C@@H](CN)C(=O)N[C@H]1CCNC(=O)[C@H]([C@@H](C)O)NC(=O)[C@H](CCN)NC(=O)[C@H](CCN)NC(=O)[C@H](CC(C)C)NC(=O)[C@@H](Cc2ccccc2)NC(=O)[C@H](CCN)NC1=O)[C@@H](C)O | 1 (≈ 0.866 µM) | 0.25 (≈ 0.217 µM) |  | ≤ 0.125 | 0.25 (≈ 0.217 µM) | 0.25 (≈ 0.217 µM) | 1 (≈ 0.866 µM) | 0.25 (≈ 0.217 µM) | 0.25 (≈ 0.217 µM) | 1 (≈ 0.866 µM) | 0.25 (≈ 0.217 µM) | 0.25 (≈ 0.217 µM) | 1 (≈ 0.866 µM) | 4 (≈ 3.46 µM) | 0.14 | 130 | 0.19 | 0.27
CC[C@H](C)CCCCC(=O)N[C@@H](CCN)C(=O)N[C@H](C(=O)N[C@@H](CCN)C(=O)N[C@H]1CCNC(=O)[C@H]([C@@H](C)O)NC(=O)[C@H](CCN)NC(=O)[C@H](CCN)NC(=O)[C@H](CC(C)C)NC(=O)[C@@H](Cc2ccccc2)NC(=O)[C@H](CCN)NC1=O)[C@@H](C)O (X1-[Dab]T[Dab][Dab][Dab][dF]L[Dab][Dab]T; lactam 4-C) | 1 (≈ 0.831 µM) | 0.25 (≈ 0.208 µM) | 85 | 0.125 (≈ 0.104 µM) | 0.125 (≈ 0.104 µM) | 0.5 (≈ 0.415 µM) | 1 (≈ 0.831 µM) | 0.25 (≈ 0.208 µM) | 0.25 (≈ 0.208 µM) | 1 (≈ 0.831 µM) | 0.25 (≈ 0.208 µM) | 0.5 (≈ 0.415 µM) | 1 (≈ 0.831 µM) | 4 (≈ 3.32 µM) |  | 1480 |  | 

Source: ChEMBL document CHEMBL5356951, “Semisynthetic polymyxins with potent antibacterial activity and reduced kidney cell toxicity” (RSC Med Chem, 2023)
